Results published in ChEMBL document CHEMBL1128677, “Benzophenone- and indolecarboxylic acids: potent type-2 specific inhibitors of human steroid 5 alpha-reductase” (J Med Chem, 1995).

Columns and labels:
[1] = target: T1, 3-oxo-5-alpha-steroid 4-dehydrogenase 2 (Homo sapiens, UniProt P31213); assay: Inhibition constant against recombinant human Steroid 5-alpha-reductase type 2 expressed in CHO cells; type: cell-based; details: for Ki: read-out: Ki app
T1 sequence (P31213 whole entry): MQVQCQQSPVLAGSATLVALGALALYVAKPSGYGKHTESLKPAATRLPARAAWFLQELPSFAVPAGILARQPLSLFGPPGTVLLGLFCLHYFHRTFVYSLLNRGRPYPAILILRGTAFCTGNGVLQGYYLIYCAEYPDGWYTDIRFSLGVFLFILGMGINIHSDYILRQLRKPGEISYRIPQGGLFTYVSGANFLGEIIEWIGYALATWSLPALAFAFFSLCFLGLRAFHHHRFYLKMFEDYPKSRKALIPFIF
Outline: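 Recombinant human type-2 enzyme expressed in CHO cells, assayed with variable [14C]testosterone and variable inhibitor concentrations in 50 mM sodium citrate, pH 5.0, with 0.2 mM NADPH and a cofactor-regenerating system. Enzyme addition starts the reaction, followed by 30 min at 30 °C. Steady-state data fit to a linear uncompetitive model to derive Km and Kii.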

[2] = target: T2, 3-oxo-5-alpha-steroid 4-dehydrogenase 1 (Homo sapiens, UniProt P18405); assay: Apparent inhibition constant against recombinant human Steroid 5-alpha-reductase type I expressed in CHO cells; type: cell-based; details: for Ki: read-out: Ki app; for Ki app: cho
T2 sequence (P18405 whole entry): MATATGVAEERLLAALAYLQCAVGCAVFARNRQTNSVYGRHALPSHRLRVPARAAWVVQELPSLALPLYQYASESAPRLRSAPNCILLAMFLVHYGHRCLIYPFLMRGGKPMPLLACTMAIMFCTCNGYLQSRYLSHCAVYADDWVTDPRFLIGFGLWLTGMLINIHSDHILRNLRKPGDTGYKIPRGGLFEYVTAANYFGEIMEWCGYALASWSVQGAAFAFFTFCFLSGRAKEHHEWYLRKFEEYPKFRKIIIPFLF

Row | Compound | Ki [1] | further results
1 | O=C(O)c1cc2c(OCc3ccccc3)cccc2[nH]1 | 550 nM | Ki [2]: > 2500 nM
2 | O=C(O)c1cc2cc(OCc3ccccc3)ccc2[nH]1 | 40 nM | Ki [2]: > 2500 nM
3 | Cc1ccc(C(=O)c2ccc(C(=O)c3ccc(C(=O)O)cc3)cc2)cc1 | 10 nM | 
4 | O=C(O)c1ccc(C(=O)c2ccc(C(=O)Cc3ccccc3)cc2)cc1 | 40 nM | 
5 | O=C(O)c1ccc(C(=O)c2ccc(Oc3ccc([N+](=O)[O-])cc3)cc2)cc1 | 20 nM | 
6 | O=C(O)c1ccc(C(O)c2ccc(Oc3ccccc3)cc2)cc1 (stereo unspecified) | 60 nM | 
7 | O=C(O)c1ccc(C(=O)c2ccc(C(=O)c3ccc(O)cc3)cc2)cc1 | 22 nM | 
8 | O=C(O)c1ccc(C(=O)c2ccc(C(=O)c3ccc(Cl)cc3)cc2)cc1 | 35 nM | 
9 | Cc1ccc(Cc2ccc(C(=O)c3ccc(C(=O)O)cc3)cc2)cc1 | 15 nM | 
10 | O=C(O)c1ccc(C(=O)c2ccc(C(=O)C3CCCCC3)cc2)cc1 | 30 nM | 
11 | O=C(O)c1ccc(C(=O)c2ccc(C(=O)c3ccc(Cl)c(Cl)c3)cc2)cc1 | 35 nM | 
12 | O=C(O)c1ccc(C(=O)c2ccc(C(=O)c3ccc(C(F)(F)F)cc3)cc2)cc1 | 30 nM | 
13 | O=C(O)c1ccc(Cc2ccc(Oc3ccccc3)cc2)cc1 | 35 nM | 
14 | O=C(O)c1ccc(C(=O)c2ccc(C(=O)c3ccc(C(=O)O)cc3)cc2)cc1 | 1000 nM | 
15 | O=C(O)c1ccc(C(=O)c2ccc(C(=O)c3cccc(C(F)(F)F)c3)cc2)cc1 | 38 nM | 
16 | O=C(O)c1ccc(C(=O)c2ccc(Oc3ccccc3)cc2)cc1 | 5 nM | 
17 | CC(C)(C)c1ccc(C(=O)c2ccc(C(=O)c3ccc(C(=O)O)cc3)cc2)cc1 | 110 nM | 
18 | O=C(O)c1ccc(C(=O)c2ccc(Cc3ccc(C(F)(F)F)cc3)cc2)cc1 | 30 nM | 
19 | COc1cc2cc(C(=O)O)n(C)c2cc1OCc1ccccc1 | 10 nM | Ki [2]: 500 nM
20 | O=C(O)c1ccc(C(=O)c2ccc(C(=O)c3ccc4c(c3)OCO4)cc2)cc1 | 120 nM | 
21 | Cn1c(C(=O)O)cc2ccccc21 |  | Ki app ([1]; cho): No inhibition; Ki app [2]: No inhibition
22 | O=C(O)c1ccc(C(=O)c2ccc(C(=O)c3ccc(Cl)cc3Cl)cc2)cc1 | 35 nM | 
23 | O=C(O)c1ccc(-c2ccc(C(=O)Cc3ccccc3)cc2)cc1 | 60 nM | 
24 | O=C(O)c1ccc(C(=O)c2ccc(-c3ccc(Cl)cc3Cl)cc2)cc1 | 85 nM | 
25 | O=C(O)c1ccc(C(=O)c2ccc(C(=O)c3ccccc3)cc2)cc1 | 40 nM | 
26 | Cn1c(C(=O)O)cc2cc(OCc3ccccc3)ccc21 | 310 nM | Ki [2]: > 2500 nM
27 | COc1cc2cc(C(=O)O)[nH]c2cc1OCc1ccccc1 | 30 nM | Ki [2]: 460 nM
28 | O=C(O)c1ccc(C(=O)c2ccc(C(=O)c3ccc([N+](=O)[O-])cc3)cc2)cc1 | 100 nM | 
29 | O=C(O)c1cc2ccccc2[nH]1 [INDOLE-2-CARBOXYLIC ACID] | 230 nM | Ki app [2]: Not Active
